From ChEMBL document CHEMBL2029228, “Antimalarial activity of 9a-N substituted 15-membered azalides with improved in vitro and in vivo activity over azithromycin” (J Med Chem, 2012) come the findings set out here.

Activity calls are given as the source filed them. The calls are words filed in the database; no cut-off is given here. Where only a bound is given, the exact number is not on record here.

A word on the IC50: it is the concentration at which inhibition is half-maximal. A lower IC50 goes with higher potency. What is called bioavailability is dose-corrected exposure relative to a reference, in per cent. What is called fraction unbound is free concentration divided by total concentration. A higher fraction unbound goes with much free substance.

Series [1] concerns Plasmodium berghei. Put plainly: Antimalarial activity against Plasmodium berghei KBG173 infected in mouse assessed as decrease in parasitemia at 5 mg/kg, iv BID administered on day 3, 4 and 5 post infection measured on day 31 relative to control. It is filed as functional, organism-based. Details: dose 5 mg/kg. The procedure, abridged: (§1)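 Male mice (24–30 g) inoculated intraperitoneally with 5 × 10⁶ P. berghei KBG-173-infected erythrocytes; parasitemia about 1.0–3.7% by day 3. Dosing twice daily on days 3–5 postinfection. Blood smears negative on day 31 counted as cured, scored as cured/total mice (5 per dose). Mice losing ≥20% body weight sacrificed.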

Series [2] relates to Plasmodium berghei. Put plainly: Antimalarial activity against Plasmodium berghei KBG173 infected in mouse assessed as decrease in parasitemia at 2.5 mg/kg, iv BID administered on day 3, 4 and 5 post infection measured on day 31 relative to control. It is filed as functional, organism-based. Further details: dose 2.5 mg/kg. In short, it runs like this:
as §1

Series [3] relates to Plasmodium berghei. Put plainly: Antimalarial activity against Plasmodium berghei KBG173 infected in mouse assessed as decrease in parasitemia at 1.25 mg/kg, iv BID administered on day 3, 4 and 5 post infection measured on day 31 relative to control. Further details: dose 1.25 mg/kg. It is filed as functional, organism-based. In short, it runs like this:
as §1

The test system of series [4] is Plasmodium berghei. Put plainly: Antimalarial activity against Plasmodium berghei KBG173 infected in mouse assessed as decrease in parasitemia at 5 mg/kg, ip BID administered on day 3, 4 and 5 post infection measured on day 31 relative to control. The series is classed as functional, organism-based. Further details: dose 5 mg/kg. In short, it runs like this: as §1

Series [5] concerns Plasmodium berghei. Put plainly: Antimalarial activity against Plasmodium berghei KBG173 infected in mouse assessed as decrease in parasitemia at 2.5 mg/kg, ip BID administered on day 3, 4 and 5 post infection measured on day 31 relative to control. Details: dose 2.5 mg/kg. The series is classed as functional, organism-based. The procedure, abridged:
as §1

In series [6] the test system is Plasmodium berghei. Put plainly: Antimalarial activity against Plasmodium berghei KBG173 infected in mouse assessed as decrease in parasitemia at 1.25 mg/kg, ip BID administered on day 3, 4 and 5 post infection measured on day 31 relative to control. The series is classed as functional, organism-based. Details: dose 1.25 mg/kg. In short, it runs like this: as §1

In series [7] the test system is Plasmodium berghei. The series can be described thus: Antimalarial activity against Plasmodium berghei KBG173 infected in mouse assessed as cured mouse at 5 mg/kg, iv BID administered on day 3, 4 and 5 post infection measured up to day 31. The series is classed as functional, organism-based. Further details: dose 5 mg/kg. In short, it runs like this: as §1
Series [8] concerns Plasmodium berghei. The series can be described thus: Antimalarial activity against Plasmodium berghei KBG173 infected in mouse assessed as decrease in parasitemia at 20 mg/kg, iv BID administered on day 3, 4 and 5 post infection measured on day 31 relative to control. The series is classed as functional, organism-based. Details: dose 20 mg/kg. In short, it runs like this:
as §1

For series [9], the system named is Plasmodium berghei. Put plainly: Antimalarial activity against Plasmodium berghei KBG173 infected in mouse assessed as decrease in parasitemia at 15 mg/kg, iv BID administered on day 3, 4 and 5 post infection measured on day 31 relative to control. Details: dose 15 mg/kg. The series is classed as functional, organism-based. In short, it runs like this:
as §1

The subject of series [10] is Plasmodium berghei. Put plainly: Antimalarial activity against Plasmodium berghei KBG173 infected in mouse assessed as decrease in parasitemia at 20 mg/kg, ip BID administered on day 3, 4 and 5 post infection measured on day 31 relative to control. It is filed as functional, organism-based. Details: dose 20 mg/kg. The procedure, abridged:
as §1

The test system of series [11] is Plasmodium berghei. The series can be described thus: Antimalarial activity against Plasmodium berghei KBG173 infected in mouse assessed as decrease in parasitemia at 10 mg/kg, ip BID administered on day 3, 4 and 5 post infection measured on day 31 relative to control. It is filed as functional, organism-based. Details: dose 10 mg/kg. The procedure, abridged: as §1

The subject of a further series is HepG2. Put plainly: Cytotoxicity against human HepG2 cells after 24 hrs by MTS assay. The series is classed as cell-based. The following applies: HepG2, 24 h. In short, it runs like this:
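HepG2 cells kept in RPMI 1640 with 10% FBS plus antibiotics at 37 °C, 5% CO₂. 50 000 cells per well exposed to 10 two-fold serial dilutions for 24 h. MTS reagent then added for 2 h more, absorbance read at 490 nm, IC50 derived.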
In general terms: Tetrazolium assays rely on reduction of a dye to a coloured formazan, in cell work by metabolically active cells.

A short description of series [12]: Clearance at steady state in CD1 mouse at 5 mg/kg, iv. The following applies: in vivo, read-out: CLss. The series is classed as ADME, organism-based. Further details: dose 5 mg/kg, route intravenous. The procedure, abridged:
(§2)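 Male CD-1 mice (N = 3 per route) dosed IV at 5 mg/kg or orally at 25 mg/kg while fasted, mostly in saline (2.5 mg/mL). Tail-vein blood taken up to 24 h, cardiac puncture at 30 h. Samples hemolyzed, protein-precipitated with acetonitrile plus internal standard, analysed by positive ESI LC-MS/MS.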

A short description of series [13]: Volume of distribution at steady state in CD1 mouse at 5 mg/kg, iv. The series is classed as ADME, organism-based. Further details: dose 5 mg/kg, route intravenous. To be noted: in vivo, read-out: Vdss. In short, it runs like this: as §2
Series [14] relates to Mus musculus. The series can be described thus: Half life in CD1 mouse at 5 mg/kg, iv. It is filed as ADME, organism-based. Details: dose 5 mg/kg, route intravenous. The following applies: mouse, in vivo. In short, it runs like this:
as §2

A short description of series [15]: Oral bioavailability in CD1 mouse at 25 mg/kg. It is filed as ADME, organism-based. To be noted: in vivo. The procedure, abridged: as §2
Series [16] is described as follows: Fraction unbound in CD1 mouse plasma at 5 mg/kg, iv. It is filed as ADME, organism-based. Details: dose 5 mg/kg, route intravenous. The procedure, abridged:
(§3)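 Fraction unbound measured in mouse plasma by ultrafiltration at 1 μg/mL. Unbound clearance = blood clearance/fu, assuming blood/plasma ratio of 1. Blood clearance comes from male CD-1 mice dosed IV at 5 mg/kg, with tail-vein sampling up to 24 h and LC-MS/MS analysis.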

For series [17], the system named is Mus musculus. Put plainly: Unbound clearance in CD1 mouse at 5 mg/kg, iv. The series is classed as ADME, organism-based. Details: dose 5 mg/kg, route intravenous. The following applies: in vivo. The procedure, abridged: as §3
In series [18] the test system is Plasmodium berghei. Put plainly: Antimalarial activity against Plasmodium berghei KBG173 infected in mouse assessed as cured mouse at 15 mg/kg, iv BID administered on day 3, 4 and 5 post infection measured up to day 31. It is filed as functional, organism-based. Details: dose 15 mg/kg. The procedure, abridged:
as §1

Series [19] relates to Plasmodium berghei. Put plainly: Antimalarial activity against Plasmodium berghei KBG173 infected in mouse assessed as mouse survival time at 5 mg/kg, iv BID administered on day 3, 4 and 5 post infection. The series is classed as functional. In short, it runs like this:
(§4)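 Male mice (24−30 g) inoculated intraperitoneally with 5 × 10⁶ P. berghei KBG-173-infected erythrocytes; parasitemia 1.0–3.7% by day 3. IV dosing twice daily on days 3, 4 and 5 post-infection. Read-out is the survival time of the last animal alive. Mice blood-smear negative on day 31 counted as cured; mice losing ≥20% body weight sacrificed.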

The subject of series [20] is Plasmodium berghei. The series can be described thus: Antimalarial activity against Plasmodium berghei KBG173 infected in mouse assessed as mouse survival time at 15 mg/kg, iv BID administered on day 3, 4 and 5 post infection. It is filed as functional. In short, it runs like this: as §4
The test system of series [21] is Plasmodium berghei. The series can be described thus: Antimalarial activity against Plasmodium berghei KBG173 infected in mouse assessed as decrease in parasitemia at 10 mg/kg, iv BID administered on day 3, 4 and 5 post infection measured on day 31 relative to control. It is filed as functional, organism-based. Further details: dose 10 mg/kg. In short, it runs like this:
as §1

As for `CCN(CC)CCCC(C)Nc1ccnc2cc(Cl)ccc12` (stereo not drawn), the outcome in the series with Plasmodium berghei [1], in the series on Plasmodium berghei [2], in the series on Plasmodium berghei [3], in the series on Plasmodium berghei [4], in the series with Plasmodium berghei [5] and in the series on Plasmodium berghei [6] was inactive.

`CC[C@H]1OC(=O)[C@H](C)[C@@H](O[C@H]2C[C@@](C)(OC)[C@@H](O)[C@H](C)O2)[C@H](C)[C@@H](O[C@@H]2O[C@H](C)C[C@H](N(C)C)[C@H]2O)[C@](C)(O)C[C@@H](C)CN(CCCNc2ccnc3cc(Cl)ccc23)[C@H](C)[C@@H](O)[C@]1(C)O`: the outcome in the series on Plasmodium berghei [7] and in the series on Plasmodium berghei [11] was inactive. For the same compound, the outcome with Plasmodium berghei [8], in the series with Plasmodium berghei [9] and with Plasmodium berghei [10] was Active.

Consider `CC[C@H]1OC(=O)[C@H](C)[C@@H](O[C@H]2C[C@@](C)(OC)[C@@H](O)[C@H](C)O2)[C@H](C)[C@@H](O[C@@H]2O[C@H](C)C[C@H](N(C)C)[C@H]2O)[C@](C)(O)C[C@@H](C)CN(C)[C@H](C)[C@@H](O)[C@]1(C)O` [AZITHROMYCIN], for which the IC50 with HepG2 is more than 50 µM. Further, the clearance in [12] came out at 16 mL/min/kg. For the same compound, in series [13], the Vd came to 8.8 L/kg. In the series with Mus musculus [14], this compound gave a t1/2 of 8.3 h. This compound yielded a bioavailability in series [15] of 72%. The same compound returned a fraction unbound in series [16] of 0.69. Further, the CL free in the series on Mus musculus [17] came out at 23.2 mL/min/kg. Besides, the outcome in the series with Plasmodium berghei [7], with Plasmodium berghei [18] and with Plasmodium berghei [21] was inactive. The Survival with Plasmodium berghei [19] was 17 days; in the series on Plasmodium berghei [20], 19 days.
